How the values were obtained:
[1] = Cytotoxicity against human MCF7 cells assessed as decrease in cell viability after 48 hrs by XTT assay; type: cell-based
Procedure, shortened: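 MCF-7 cells grown as for parasite culture but with 10% fetal calf serum in place of human serum; trypsinized and seeded at 2 × 10^4 cells/well, incubated overnight, then compound added at final 1, 10 and 100 […] mL1. Viability read by XTT reduction after 48 h drug contact; experiments run twice in triplicate.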

[2] = Selectivity index, ratio of CC50 for human MCF7 cells to IC50 for chloroquine-resistant Plasmodium falciparum FcB1; type: functional
[3] = test system: Plasmodium falciparum; experiment: Antiplasmodial activity against chloroquine-resistant Plasmodium falciparum FcB1 infected in human RBC assessed as [3H]-hypoxanthine incorporation after 48 hrs by liquid scintillation counting analysis; type: functional, organism-based
Procedure, shortened: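 FcB1 maintained in RPMI 1640 with L-glutamine, 25 mM HEPES, 10% human serum, group O RBCs, 5% CO2; synchronized by magnetic enrichment then D-sorbitol lysis. Serial dilutions in culture medium; [3H]-hypoxanthine added at 24 h, harvest at 48 h after freeze-thaw. IC50 by linear regression on linear segments of semilog inhibition curves; triplicate, three repeats.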

[4] = test system: Plasmodium berghei; experiment: In vivo antimalarial activity against Plasmodium berghei ANKA assessed as inhibition of parasitemia at 30 mg/kg/day; type: functional
[5] = Half life in human liver microsomes; type: ADME

Compound | CC50 at 48 h [1] [µM] | Ratio CC50/IC50 [2] | IC50 ([3]; Plasmodium falciparum, FcB1) [µM] | IC50 [3] [µM] | inhibition in vivo at 30 mg/kg/day [4] [%] | half-life [5] [min]
O=C1C(c2ccccc2)=[N+]([O-])c2cc([N+](=O)[O-])c(/C=C(\Cl)c3ccccc3)cc21 | 59 | 70 | 0.84 | – | – | –
Nc1ccc(C2=[N+]([O-])c3ccccc3C2=O)cc1 | 13 | 77 | 0.168 | – | – | –
COc1ccc2c(c1)[N+]([O-])=C(c1ccc(N)cc1)C2=O | 12.7 | 528 | 0.024 | – | – | –
COc1ccc2c(c1)C(=O)C(c1ccc(N)cc1)=[N+]2[O-].Cl | 9.7 | >3233 | < 0.003 | – | – | –
COc1ccc2c(c1)C(=O)C(c1ccc(N(C)C)cc1)=[N+]2[O-].Cl | 33.7 | >112333 | – | < 0.0003 | – | –
COc1ccc2c(c1)C(=O)C(c1ccc(N(C)C)c(C)c1)=[N+]2[O-] | 35.4 | 885 | 0.04 | – | – | –
CCCCNc1ccc(C2=[N+]([O-])c3ccc(OC)cc3C2=O)cc1 | 43.2 | 2057 | 0.021 | – | – | –
COc1ccc2c(c1)C(=O)C(c1ccc(N3CCOCC3)cc1)=[N+]2[O-] | > 29.5 | >4538.5 | 0.0065 | – | – | –
COc1ccc2c(c1)C(=O)C(c1cccnc1)=[N+]2[O-] | 17.3 | 107 | 0.161 | – | – | –
O=C1C(c2ccc(Cl)cc2)=[N+]([O-])c2cccnc21 | – | – | > 2.72 | – | – | –
O=C1C(c2ccc(Cl)cc2)=[N+]([O-])c2cc[n+]([O-])cc21 | – | – | > 5.44 | – | – | –
CN(C)c1ccc(C2=[N+]([O-])c3cc(N)ccc3C2=O)cc1 | 21.3 | 1.8 | 12.3 | – | – | –
Nc1ccc2c(c1)[N+]([O-])=C(c1ccc(Cl)cc1)C2=O | 11 | 60 | 0.183 | – | – | –
COc1ccc(C2=[N+]([O-])c3cc(N)ccc3C2=O)cc1 | > 37.3 | >33 | 1.56 | – | – | –
COc1ccc2cc(C3=[N+]([O-])c4cc(N)ccc4C3=O)ccc2c1 | 7.8 | 6 | 1.32 | – | – | –
Nc1ccc2c(c1)[N+]([O-])=C(CCCN1C(=O)c3ccccc3C1=O)C2=O | 6.6 | 0.8 | 8.3 | – | – | –
CCOC(=O)c1ccc2c(c1)[N+]([O-])=C(c1ccccc1)C2=O | 26.4 | 91.9 | 0.284 | – | – | –
COc1ccc2c(c1)C(=O)C(c1ccc(N(C)C)cc1)=[N+]2[O-] | – | >14623 | – | < 0.003 | 15.3 | –
O=C1C(c2ccc(Cl)cc2)=[N+]([O-])c2cc3c(cc21)OCO3 | – | – | – | – | 62.1 | < 1
C[C@H]1[C@H](OC(=O)CCC(=O)O)O[C@@H]2O[C@@]3(C)CC[C@H]4[C@H](C)CC[C@@H]1[C@@]24OO3 [SODIUM ARESUNATE] | – | – | 0.006 | – | – | –

From ChEMBL document CHEMBL3352368, “Amino derivatives of indolone-N-oxide: preparation and antiplasmodial properties” (Eur J Med Chem, 2014)
